From ChEMBL document CHEMBL4376838, “Discovery of Novel Celastrol Derivatives as Hsp90-Cdc37 Interaction Disruptors with Antitumor Activity” (J Med Chem, 2019)
Calls of active or inactive are those of the source. No cut-off for these calls is given here.

Experiments:
HepG2 = assay: Antiproliferative activity against human HepG2 cells assessed as inhibition of cell growth incubated for 48 hrs by MTT assay; type: functional, cell-based; settings: HepG2, 48 h
How it was run: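 MTT read-out. Cells seeded at 5.0 × 10⁴ cells/ml and cultured 24 h, then exposed to the drug over a range of concentrations for 48 h, with matching DMSO as control. MTT (5 mg/ml) added for 4 h, supernatant removed, formazan dissolved in DMSO, OD read at 570 nm. Run in triplicate, mean ± SD (n = 3).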

[1] = target: Heat shock protein HSP 90-alpha (Homo sapiens) (UniProt P07900); assay: Inhibition of ATP binding to human HSP90 alpha at 5 to 10 uM preincubated for 30 mins followed by gamma phosphate-linked ATP sepharose addition and measured after 30 mins by ATP-binding sepharose assay based western blot analysis
How it was run: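 Purified human Hsp90α incubated on ice 30 min with compound or DMSO in 10 mM Tris-HCl pH 7.5, 50 mM KCl, 5 mM MgCl2, 2 mM DTT, 20 mM Na2MoO4, 0.01% NP-40. γ-phosphate-linked ATP-Sepharose then added, 30 min at 37 °C with frequent mixing. Resin washed and pelleted, bound Hsp90α detected by SDS-PAGE/Western blot.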

[2] = target: T1, Hsp90 co-chaperone Cdc37 (Homo sapiens) (UniProt Q16543); assay: Binding affinity to recombinant Cdc37 (unknown origin) assessed as inhibition of biotin labeled 3-[3-cyano-3-(4-fluorophenyl)prop-2-enoyl]oxypropyl(2R,4aS,6aR,6aS,14aS,14bR)-10-hydroxy-2,4a,6a,6a,9,14a-hexamethyl-11-oxo-1,3,4,5,6,13,14,14b-octahydropicene-2-carboxylate binding to enzyme at 0.25 to 0.5 uM incubated with compound for 2 hrs before or after incubation with biotin labeled 3-[3-cyano-3-(4-fluorophenyl)prop-2-enoyl]oxypropyl(2R,4aS,6aR,6aS,14aS,14bR)-10-hydroxy-2,4a,6a,6a,9,14a-hexamethyl-11-oxo-1,3,4,5,6,13,14,14b-octahydropicene-2-carboxylate for 2 hrs by pull down assay based immunoblot analysis
T1 sequence (whole entry): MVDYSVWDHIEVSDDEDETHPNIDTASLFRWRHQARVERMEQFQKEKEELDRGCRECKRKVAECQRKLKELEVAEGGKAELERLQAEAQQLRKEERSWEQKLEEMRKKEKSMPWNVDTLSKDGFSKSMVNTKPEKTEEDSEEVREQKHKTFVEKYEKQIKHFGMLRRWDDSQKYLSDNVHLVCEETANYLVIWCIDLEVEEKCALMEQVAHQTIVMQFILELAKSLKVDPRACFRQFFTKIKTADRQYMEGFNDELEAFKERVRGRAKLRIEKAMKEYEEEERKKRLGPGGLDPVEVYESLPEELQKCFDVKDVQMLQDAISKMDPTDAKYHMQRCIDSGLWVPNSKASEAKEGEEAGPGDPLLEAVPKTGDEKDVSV
How it was run: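 Recombinant Cdc37 ([…]) incubated with varying compound concentrations for 2 h, either before or after a 2 h incubation with biotinylated probe (0.5 μM) at 10 °C. Biotin alone served as control. Probe-bound protein captured on streptavidin beads, and input and bound fractions immunoblotted.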

[3] = target: T1, Hsp90 co-chaperone Cdc37 (Homo sapiens); assay: Binding affinity to Cdc37 in human A549 cells assessed as inhibition of HSP90-Cdc37 interaction by measuring decrease in CDK4 protein level incubated for 12 hrs by Western blot analysis; type: cell-based
How it was run: (§1)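 A549 cells (5×10^5 per 6 cm dish) were allowed to settle 12 h, then treated with DMSO or compound at the indicated concentrations for 12 h. Lysates were adjusted to 3 mg/ml protein by BCA and resolved on 10% SDS-PAGE, then Western blotted. β-actin or Hsp90 served as the loading control. Three separate experiments, mean ± SD.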

[4] = target: T1, Hsp90 co-chaperone Cdc37 (Homo sapiens); assay: Binding affinity to Cdc37 in human A549 cells assessed as inhibition of HSP90-Cdc37 interaction by measuring increase in cleaved caspase-3 protein level at 1.25 to 5 uM incubated for 12 hrs by Western blot analysis; type: cell-based; how it was run: as §1
[5] = target: T1, Hsp90 co-chaperone Cdc37 (Homo sapiens); assay: Binding affinity to Cdc37 in human A549 cells assessed as inhibition of HSP90-Cdc37 interaction by measuring decrease in Bcl2 protein level at 1.25 to 5 uM incubated for 12 hrs by Western blot analysis; type: cell-based; how it was run: as §1
A549 [6] = assay: Induction of morphological apoptosis in human A549 cells assessed as decrease in cell density incubated for 48 hrs by Hoechst 33342 and PI staining based fluorescence microscopic method; type: functional
How it was run: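 A549 cells (4×10^5 per 6 cm dish) were grown 24 h, then exposed to compound at the indicated concentrations or DMSO for 48 h. After PBS washes, cells were stained with Hoechst 33342 (10 µg/ml) plus PI for 5 min at room temperature in the dark and imaged by fluorescence microscopy for nuclear morphology.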

A549 [7] = assay: Induction of apoptosis in human A549 cells assessed as viable cells at 1.2 uM incubated for 48 hrs by Annexin V-FITC and PI staining based flow cytometric analysis (reference value: 95.5%); type: functional; settings: A549, 48 h, read-out: Activity
How it was run: (§2)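 A549 cells (4×10^5 per 6 cm dish) cultured 24 h, then treated 48 h with compound or DMSO. Cells gently harvested, washed twice in cold PBS, resuspended in binding buffer with Annexin V and PI, stained 15 min at room temperature in the dark, analysed by flow cytometry. Mean ± SD, n = 3.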

A549 [8] = assay: Induction of apoptosis in human A549 cells assessed as early apoptotic cells at 1.2 uM incubated for 48 hrs by Annexin V-FITC and PI staining based flow cytometric analysis (reference value: 0.5%); type: functional; how it was run: as §2
A549 [9] = assay: Induction of cell cycle arrest in human A549 cells assessed as accumulation at S phase at 0.2 uM incubated for 24 hrs by PI staining based flow cytometric analysis (reference value: 27.59%); type: functional
How it was run: (§3)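 A549 cells (4×10^5 per 6 cm dish) were grown 24 h, then exposed to compound (0.2, 0.4, 0.8 μM) or DMSO for 24 h. Cells fixed in 75% ethanol at −20 °C for at least 12 h, treated with RNase A at 37 °C for 30 min, then stained with PI for 15 min in the dark. Analysed by flow cytometry, mean ± SD, n = 3.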

A549 [10] = assay: Induction of cell cycle arrest in human A549 cells assessed as accumulation at G1 phase at 0.8 uM incubated for 24 hrs by PI staining based flow cytometric analysis (reference value: 60.14%); type: functional; how it was run: as §3
A549 [11] = assay: Induction of cell cycle arrest in human A549 cells assessed as accumulation at G2 phase at 0.8 uM incubated for 24 hrs by PI staining based flow cytometric analysis (reference value: 19.37%); type: functional; how it was run: as §3
A549 [12] = assay: Antiproliferative activity against human A549 cells assessed as inhibition of cell growth at 0.5 uM incubated for 48 hrs by MTT assay relative to control; type: functional; settings: A549, 48 h, read-out: GI
A549 [13] = assay: Induction of mitochondrial membrane potential loss in human A549 cells assessed as cells with depolarized mitochondria by measuring increase in J-monomer green fluorescence intensity at 0.8 uM incubated for 24 hrs by JC1 staining based fluorescence microscopic method (reference value: 1.5%); type: functional
A549 [14] = assay: Induction of mitochondrial membrane potential loss in human A549 cells assessed as cells with hyperpolarized mitochondria by measuring decrease in J-aggregates red fluorescence intensity at 0.8 uM incubated for 24 hrs by JC1 staining based fluorescence microscopic method (reference value: 98.4%); type: functional; design: scale not given: the % may be the effect or the level left

Q: How did the IC50 (HepG2) turn out when `CC1=C(O)C(=O)C=C2C1=CC=C1[C@@]2(C)CC[C@@]2(C)[C@@H]3C[C@](C)(C(=O)OCCCOC(=O)/C=C(\C#N)c4ccc(F)cc4)CC[C@]3(C)CC[C@]12C` was run?
A: 940 nM

Q: And the inhibition [1]?
A: inactive

Q: And the Activity [2]?
A: Active

Q: And the inhibition [3]?
A: Dose-dependent effect

Q: What about the inhibition [4] of the same molecule?
A: Active

Q: What about the inhibition [5] of the same molecule?
A: Active

Q: What about the Activity (A549 [6]) of the same molecule?
A: Dose-dependent effect

Q: And the viability at 1.2 µM (A549 [7])?
A: 59.2%

Q: What about the Activity (A549 [8]) of the same molecule?
A: 7.4%

Q: And the Activity (A549 [9])?
A: 26.39%

Q: What about the Activity (A549 [10]) of the same molecule?
A: 70.49%

Q: And the Activity (A549 [11])?
A: 15.55%

Q: What about the inhibition of growth at 0.5 µM (A549 [12]) of the same molecule?
A: 65.1%

Q: What about the Activity (A549 [13]) of the same molecule?
A: 26.2%

Q: What about the Activity (A549 [14]) of the same molecule?
A: 72.8%
